Assay results from different studies.
Lines come from different studies, so protocols differ.

| Structure (SMILES) | test | test system | conditions | measurement | value |
| --- | --- | --- | --- | --- | --- |
| CC(C)=CCC[C@](C)(O[C@@H]1O[C@H](CO)[C@@H](O)[C@H](O)[C@H]1O)[C@H]1CC[C@]2(C)[C@@H]1[C@H](O)C[C@@H]1[C@@]3(C)CC[C@H](O)C(C)(C)[C@@H]3CC[C@]12C |  | mouse, plasma | oral, 10 mg/kg | half-life | 14 h |
| CC(C)CC(=O)OC[C@H]1O[C@@](C#N)(c2ccc3c(N)ncnn23)[C@H](O)[C@@H]1O | metabolic stability | dog, hepatocytes | 5 µM | hepatocyte CLint | > 318 µL/min/10⁶ cells |
| CCOC(=O)c1c(NC(=O)CNC(C)C)sc2c1CCCCC2 |  | male mouse, brain | intraperitoneal, 100 mg/kg, single dose | half-life | 2.06 h |
| Cc1ncsc1-c1ccc([C@H](CC(=O)NCCOCCOCCOCCOCCOCCC(=O)N2CCC(Nc3cc(C(=O)NC[C@H](O)CN4CCc5ccccc5C4)ncn3)CC2)NC(=O)[C@@H]2C[C@@H](O)CN2C(=O)[C@@H](NC(=O)C2(F)CC2)C(C)(C)C)cc1 |  | male Swiss mouse, plasma | intraperitoneal, 50 mg/kg, 8 h, single dose | concentration | > 200 nM |
| COc1cc(C(=O)c2nc(-c3cccc4[nH]ccc34)c[nH]2)cc(OC)c1OC |  | male CD-1 mouse, plasma | intraperitoneal, 15 mg/kg | half-life | 0.95 h |
| CN(C)C1(CNC(=O)c2ccc3c(c2)CCN3C(=O)c2ccccc2)CCOCC1 |  | male C57BL/6 mouse, brain | intraperitoneal, 50 mg/kg, 2 h | concentration | 39 ng/g |
| CC(C)[C@]12O[C@H]1[C@@H]1O[C@]13[C@]1(O[C@H]1C[C@H]1C4=C(CC[C@@]13C)C(=O)OC4)[C@@H]2O |  | SCID mouse, plasma | intravenous, 0.6 mg/kg | half-life | 0.16 h |
| Cc1[nH]c(C)c(S(=O)(=O)Nc2ccc(S(F)(F)(F)(F)F)cc2)c1C(=O)N1CCC(F)(F)C1 |  | mouse, plasma | intraperitoneal, 40 mg/kg | half-life | 2.64 h |
